Screening results (PubChem BioAssay)
DNA FID counter: compounds displacing fluorescent DNA intercalator, primary screen, artefact control for HCV NS3 helicase inhibitor project, biochemical, FID fluorescence. DNA fluorescent intercalator displacement. inhibition, % at 7.9 µM. 290,000 compounds, 0.17% hits; in the data active = inhibition above about 37%;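 note: 0% = vehicle and 100% = reference compound; higher means more ethidium bromide displaced from hairpin DNA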
Wee1 degr inh: Wee1 degradation inhibitors, primary screen, cell-based, HeLa, Wee1K328M-luciferase, luminescence; Wee1-like protein kinase (Homo sapiens), P30291; HeLa Luc-Wee1K328M stability; 100% = proteasome inhibitor MG132 effect; reporter increase, % at 5 µM; 220,000 compounds, 1.2% hits; AID 1321, 2008;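 active = activation above the mean of all tested compounds plus 3 SD, set per screening run, cut at about 8.8% in these data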;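 note: cells exposed to compound for 20 h before luminescence read; 0% = DMSO alone and 100% = MG132 at 30 µM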
RBBP9 inh: human RBBP9 inhibitors, primary screen, biochemical, fluorescence polarization, FP-Rh probe, HTS; recombinant RBBP9; Serine hydrolase RBBP9 (Homo sapiens), O75884; inhibition, % at 7.94 µM; 220,000 compounds, 0.2% hits;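 active = inhibition above the campaign mean of all tested compounds plus 3 SD, cut at about 14% in these data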;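 note: plate controls were DMSO wells with RBBP9 for no effect and wells lacking RBBP9 protein for full effect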
Target sequence (O75884 whole entry, looked up): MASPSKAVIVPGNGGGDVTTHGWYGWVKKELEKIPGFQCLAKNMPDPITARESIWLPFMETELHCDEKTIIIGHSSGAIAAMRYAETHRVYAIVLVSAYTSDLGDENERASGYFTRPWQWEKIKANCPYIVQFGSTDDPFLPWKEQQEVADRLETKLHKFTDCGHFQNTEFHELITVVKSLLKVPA
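System: RBBP9 protein | Quantity: 2.5 µM RBBP9 dispensing solution, before mixing | Reagent: FP-Rh probe, 375 nM dispensing solution | Timing: Enzyme-compound preincubation 30 min, then probe labeling 45 min, 25 °C | Measured by: Fluorescence polarization | Read-out: % inhibition | Replication: One well per compound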
Rad51 HR inh: human RAD51 strand exchange inhibitors, primary screen, biochemical, fluorescence; DNA repair protein RAD51 homolog 1 (Homo sapiens), Q06609; 200,000 compounds, 0.085% hits; hRad51 DNA strand exchange, fluorescence dequenching; AID 1385, 2008; inhibition, % at 10 µM;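 active = inhibition above 40% at the single screening dose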;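 note: 0% = DMSO control wells and 100% = blanks with heterologous ssDNA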
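Material: Human Rad51 nucleoprotein filaments preassembled on unlabelled ssDNA | Also added: Labelled 47-mer dsDNA for strand exchange | Dosing: Single dose, 10 µM final compound | Schedule: 30-min compound preincubation and 15-min exchange, both room temperature | Technique: Fluorescence dequenching at 485/520 nm | Measure: Percent inhibition relative to plate controls and blanks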
RBBP9 inh conf: human RBBP9 inhibitors, retest, confirmation, biochemical, fluorescence polarization, FP-Rh probe, triplicate; shares compounds with RBBP9 inh; recombinant RBBP9; inhibition, % at 7.94 µM; 410 compounds, 36% hits; AID 1537, 2009;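 active = inhibition above the hit cutoff derived for the primary screen, cut at about 15% in these data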;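 note: 0% = RBBP9 with DMSO and 100% = wells lacking RBBP9 protein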
Starred values were filed as active, the others as inactive; . = no result shown. In the library only some 1.2% were active in any assay of this set; here they are far more common.

SMILES	DNA FID counter	Wee1 degr inh	RBBP9 inh	Rad51 HR inh	RBBP9 inh conf
CN(C)CCNC(=O)Cn1ccc2cc(S(=O)(=O)N3CCCCC3)ccc21	13	.	.	.	.
O=C(Nc1ccccc1)C1=C[C@@H](c2ccc(Br)cc2)C[C@@H](OCCCCO)O1	-17	5	-6	-5	.
CCOC(=O)C1(CCc2ccccc2)CCN(C(=O)[C@@H]2C[C@@H](C)NC(=S)N2)CC1	-23	5	2	.	.
O=C(c1ccccc1F)N1CCN(c2ccc([N+](=O)[O-])cc2-n2cccc2)CC1	-20	-1	16*	.	4
CC(=O)c1cccc(NC(=O)c2cccc(N3C(=O)c4ccccc4C3=O)c2)c1	-23	.	.	.	.
COc1ccc(C(=O)O/N=C(\C)c2nccs2)cc1	-14	5	19*	.	39*
CCOc1cc(C(=O)NC(C)C2CCCO2)cc(OCC)c1OCC (configuration not stated)	-24	1	16*	-3	11
CC1CN(Cc2c(O)ccc3c2oc(=O)c2ccccc23)CC(C)O1 (configuration not stated)	2	-2	19*	1	63*
O=C(COc1ccc2ccccc2c1)Nc1ccc(Cc2ccncc2)cc1	-17	4	28*	3	3
COc1cc(C(=O)Nc2ccc([N+](=O)[O-])cn2)cc(OC)c1OC	3	1	-8	8	.
Cc1cc(C)nc(/N=C(\NC(=O)C(C)(C)C)Nc2ccc(F)cc2)n1	-7	-4	15*	.	7
CC(C)OC(=O)CC(=O)CSc1nc2c(cc1C#N)CCC2	-1	-2	5	4	.
N#CC1=C(N)Oc2ccc3ccc(O)cc3c2C1c1ccsc1 (configuration not stated)	-45	-1	53*	-81	47*
COc1ccc(C(=O)NCc2ccc3[nH]c(C)cc3c2)cc1OC	-7	-3	-4	-8	.
Clc1ccc(-c2nn3c(-c4ccccc4)nnc3s2)cc1	-10	0	17*	-12	6
Cc1ccc(-c2cn(-c3ccccc3)c(SCC(N)=O)n2)cc1C	-30	-1	5	-13	.
COc1cc(CN2CCN(c3ccccc3F)CC2)cc(OC)c1O	15	0	15*	7	7
NS(=O)(=O)c1ccc(N/N=C/c2ccc(O)c(O)c2O)c([N+](=O)[O-])c1	0	1	64*	16	84*
O=C(Oc1ccc(-c2cnc3ccccc3n2)cc1)c1ccc(Br)o1	3	-2	17*	4	-4
Cc1ccc2c(c1)NC(=O)C(CC(=O)Nc1ccc(Br)c(C)c1)O2 (configuration not stated)	-10	.	.	.	.
Cc1ccc(N(CC(=O)Nc2c(C)n(C)n(-c3ccccc3)c2=O)S(C)(=O)=O)c(C)c1	-13	-3	-3	-128	.
Cc1nc2scc(-c3ccccc3)c2c(=O)n1N=C1C=CC(=O)C=C1	-22	4	49*	-40	59*
CCOC(=O)c1ccc(NC(=O)COC)cc1	-3	1	1	-3	.
c1ccc(-c2nnc(-c3cccc(-c4nnc(-c5ccccc5)o4)c3)o2)cc1	2	-2	5	.	.
COc1ccc(C(=O)COC(=O)c2ccc(N(C)C)cc2)cc1	-5	-2	-8	23	.
COc1ccc(-n2ncc3c(N4CCC(C(N)=O)CC4)ncnc32)cc1	0	2	4	-4	.
